Rows were chosen to be rich in hits. Some 6.5% of all compounds tested hit in one or more screens of this group.
Calb biofilm kill: clotrimazole potentiators killing Candida biofilms, primary screen, with clotrimazole, Alamar Blue; C. albicans biofilm + clotrimazole; inhibition, % at 6 µM; 85,000 tested, 0.14% active;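 active means inhibition above 20%; inactive means inhibition below 20%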;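 further: preformed 24 hr biofilms exposed to compound for 48 hr; 0% = biofilm without compound and 100% = blank killed by clotrimazole plus chlorhexidine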
PTK2B oligo ant: antagonists of Pyk2 self-association, primary screen, Q293 cells, FERM NanoBiT luminescence, HTS | AID 1347419, 2020 | z-score (the deposit names both 25 µM and 10 µM) | 99,000 tested, 0.83% active | Protein-tyrosine kinase 2-beta (Homo sapiens), Q14289 | stronger effect = lower value;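 active means Z-score of -3 or lower, scaled per plate to the spread of control and sample wells; inactive means z-score above -3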;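 further: negative z-score means lost luminescence so less FERM oligomerization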
Target sequence (Q14289 whole entry, looked up): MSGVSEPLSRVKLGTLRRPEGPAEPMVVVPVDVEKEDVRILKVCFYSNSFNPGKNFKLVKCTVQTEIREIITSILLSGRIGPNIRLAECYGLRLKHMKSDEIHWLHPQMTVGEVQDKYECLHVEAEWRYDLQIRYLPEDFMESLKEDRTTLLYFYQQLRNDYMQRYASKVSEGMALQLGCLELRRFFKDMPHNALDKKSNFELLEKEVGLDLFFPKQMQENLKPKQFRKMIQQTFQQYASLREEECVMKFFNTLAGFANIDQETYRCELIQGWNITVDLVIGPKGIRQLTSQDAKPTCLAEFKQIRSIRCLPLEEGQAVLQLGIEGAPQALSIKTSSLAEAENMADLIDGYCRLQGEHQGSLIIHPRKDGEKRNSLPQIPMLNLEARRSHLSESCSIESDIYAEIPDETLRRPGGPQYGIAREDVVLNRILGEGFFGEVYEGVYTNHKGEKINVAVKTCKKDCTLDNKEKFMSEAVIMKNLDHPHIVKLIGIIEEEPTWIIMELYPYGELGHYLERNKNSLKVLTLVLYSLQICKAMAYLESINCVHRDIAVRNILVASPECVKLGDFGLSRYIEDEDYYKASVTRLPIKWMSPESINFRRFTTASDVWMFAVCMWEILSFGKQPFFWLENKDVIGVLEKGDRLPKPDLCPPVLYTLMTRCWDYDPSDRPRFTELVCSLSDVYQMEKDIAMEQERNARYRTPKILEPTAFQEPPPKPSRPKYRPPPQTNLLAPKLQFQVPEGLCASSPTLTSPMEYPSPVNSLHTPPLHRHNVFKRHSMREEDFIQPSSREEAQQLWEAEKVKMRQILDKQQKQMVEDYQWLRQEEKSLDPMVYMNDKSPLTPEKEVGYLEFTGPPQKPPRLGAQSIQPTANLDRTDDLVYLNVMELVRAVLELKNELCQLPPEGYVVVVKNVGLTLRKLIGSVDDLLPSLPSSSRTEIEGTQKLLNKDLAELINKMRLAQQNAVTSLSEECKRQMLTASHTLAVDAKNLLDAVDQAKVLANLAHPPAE
PostGolgi yeast: phenotypic screen on post-Golgi transport, primary screen; post-Golgi transport phenotypic cell assay; inhibition, % at 10 µM; 98,000 tested, 0.9% active;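 further: yeast cells grown in 1536-well plates; yeast grown about 18 h at 30C before absorbance read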
PostGolgi ctrl: growth inhibition of yeast control strain, primary screen, counter-screen for post-Golgi transport modulator project; inhibition, % at 10 µM; AID 738, 2007; 98,000 tested, 5% active; efflux-deficient yeast background strain, growth absorbance A615, 16 h
Ecoli tolC: growth inhibitors of E. coli tolC mutant, primary screen, strain BW25113 ΔtolC::kan, 384-well. 65,000 tested, 2.2% active. OD615. growth inhibition, % at 10 µM (by protocol);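 active means growth inhibition at or above a cutoff equal to the mean over every tested compound plus 3 SD, cut at about 60% in these data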;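 further: growth measured after 20 h incubation at 37 °C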
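Test system: E. coli BW25113 ΔtolC::kan bacteria; incubation: 37 °C, 20 h exposure; medium: LB broth supplemented with 50 µg/mL kanamycin; read-out basis: percent growth inhibition; signal: A615 absorbance measurement; compound: 10 µM final, single dose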
Ecoli WT expand: growth inhibitors of wild-type E. coli, primary screen, strain BW25113, expanded library, OD600. OD600 absorbance. 98,000 tested, 0.15% active. AID 710, 2007. growth inhibition, % at 100 µM;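 active means growth inhibition above about 50% at one test dose, limit read from the data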;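 further: growth measured after 20 h incubation at 37 °C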
* marks the source's active call; other numbers are inactive results; x = not tested or not shown. Unless noted, no stated cut-off is given here; in the data, active means inhibition above about 30%; inactive means the rest.

SMILES	Calb biofilm kill	PTK2B oligo ant	PostGolgi yeast	PostGolgi ctrl	Ecoli tolC	Ecoli WT expand
CCOC(=O)c1sc(-c2ccc(Br)cc2)cc1N	7	-0.43	-4	45*	x	-13
CC1CC(C)CN(CCCNC(=O)c2csc3c2CCCC3)C1 (stereo not drawn)	-1	0.4	-10	12	x	6
CCCCC1CC1C(=O)Nc1ccc(OC)c(OC)c1 (stereo not drawn)	9	1.2	-10	37*	6	-1
CCOC(=O)c1ccccc1NS(=O)(=O)c1ccc(C)cc1	0	-1.8	-10	20	x	-2
COc1ccc(C(=O)CSc2nc3nc(C)cc(C)c3c(=O)[nH]2)cc1OC	-3	x	x	x	15	x
Cc1nn(-c2ccccc2)c(C)c1/C=N\N1CCN(c2ccc(Cl)cc2)CC1	x	-1	66*	47*	x	-14
O=C1CC(C(=O)Nc2ccccc2)N=C(N2CCCCC2)N1 (stereo not drawn)	5	0.35	6	31*	-9	-6
N=c1n(CCN2CCCCC2)c2ccccc2n1CC(O)c1cccc(Br)c1 (stereo not drawn)	-1	-1.1	8	22	35	18
Cc1cccn2c(NC(=O)c3cccs3)c(-c3ccccc3)nc12	x	-0.61	x	x	x	x
CC1Oc2ccccc2N(CC(=O)N(Cc2ccccc2)Cc2ccccn2)C1=O (stereo not drawn)	11	-0.32	-10	5	-7	0
O=C(c1cc2nc(-c3ccco3)cc(C(F)(F)F)n2n1)N1CCN(c2ccccn2)CC1	9	0.64	12	8	22	-3
N#CCn1c(C2CCCCC2)nc2ccccc2c1=O	-3	-0.34	-14	2	17	11
Cc1c(NC(=O)c2ccc(Br)o2)cccc1C(=O)O	-1	0.92	1	-3	x	2
CCCCc1c(C)c(C#N)c2[nH]c3ccccc3n2c1=O	-5	-3	6	36*	x	-12
COc1ccc(OC)c(NC(=O)c2cc3n(n2)C(C(F)(F)F)CC(c2ccc4c(c2)OCO4)N3)c1 (stereo not drawn)	2	0.75	x	x	31	x
CCC(C)S(=O)(=O)c1snnc1C (stereo not drawn)	5	1.1	1	-2	x	12
Cn1c(Oc2ccccc2NCc2cccc(Br)c2)cc(=O)n(C)c1=O	5	-1.6	4	38*	x	0
COc1ccc(NC(=O)N(CCCN(C)C)Cc2cc3cc(OC)ccc3[nH]c2=O)cc1	x	x	x	x	-7	x
N#CC1=C(N)Oc2ccc3ccc(O)cc3c2C1c1cccnc1 (stereo not drawn)	x	-3.2*	-6	-2	x	5
COc1ccc2c(c1)S/C(=C\C(=O)c1ccncc1)N2C	9	-0.83	51*	86*	4	-3
O=C(COn1nnc2ccc(C(F)(F)F)cc21)Nc1nnc(-c2ccccc2)o1	6	2	0	-1	100*	-5
Cc1ccc(NC(=O)Cc2nnc(SCC(=O)c3ccc(Br)cc3)n2C)cc1Cl	2	x	2	13	x	0
CC1CCC(C(C)C)C(OC(=O)CSc2nccc(=O)[nH]2)C1 (stereo not drawn)	6	-0.26	-1	17	x	-4
O=C1CCCC2=C1C(c1ccc(Cl)cc1)C1C(=O)c3ccccc3C1=N2 (stereo not drawn)	x	-2.9	10	43*	x	-8
Cc1ccc(NCN2C(=O)C3CC=CCC3C2=O)cc1 (stereo not drawn)	4	-0.87	x	x	x	x
SMILES	Calb biofilm kill	PTK2B oligo ant	PostGolgi yeast	PostGolgi ctrl	Ecoli tolC	Ecoli WT expand
N#C/C(=C\C1CC=CCC1)c1nc2ccccc2[nH]1 (stereo not drawn)	x	0.23	-6	9	64*	-7
COc1ccc2nc(SCC(=O)Nc3ccc(S(=O)(=O)N4CCCC4)cc3)c(C#N)cc2c1	6	-1.9	12	33*	5	-4
CCn1cc(C(=O)Nn2cnnc2)c(=O)c2ccc(C)nc21	8	x	x	x	-11	x
CC(c1nnc(SCn2nnc3ccccc3c2=O)n1-c1ccc(Cl)cc1)N(C)C (stereo not drawn)	2	0.52	67*	18	7	8
Cc1ccc(-c2cn(S(=O)(=O)c3cccc4nsnc34)nc2N)cc1	5	-1.1	48*	23	53	-15
Cc1ccccc1Nc1cc(=O)oc2ccccc12	x	-2	18	7	x	4
CCCN(CCC)C(=O)Cc1coc2ccc3ccccc3c12	5	-2.3	-1	42*	x	-5
Cc1cc(/C=C(/C#N)C(=O)Nc2ccccc2)c(C)n1-c1cccnc1	x	-0.55	4	16	x	-1
CCOC(=O)N1CCN(C(=O)CSc2nnc(COc3ccc(Cl)cc3)o2)CC1	-1	x	-7	6	8	6
CCCS(=O)(=O)N1CCC(C(=O)NCCCN(CC)c2cccc(C)c2)CC1	10	1.4	2	-8	-9	-9
CC(c1ccco1)N(C(=O)CSc1ccc(Br)cc1)c1ccccn1 (stereo not drawn)	4	-0.25	-3	13	20	-1
NC(=S)n1[nH]c(-c2ccc([N+](=O)[O-])cc2)c(N=Nc2ccc(O)cc2)c1=O	2	-3.6*	9	-4	x	-13
Cc1ccc(SCC(=O)Nc2ccc(-c3nnc(-c4ccco4)o3)cc2)cc1	x	-0.58	-7	-14	x	-12
C/C(=C\C(=O)Nc1nccs1)c1ccccc1	3	-0.24	5	14	23	12
Cc1ccc(NC(=O)CC(O)(C(F)(F)F)C(F)(F)F)cc1	2	-0.75	15	11	x	27
Cc1cccc(NS(=O)(=O)c2cc(C(=O)OCC(=O)Nc3cc(C)on3)ccc2C)c1	x	-3.4*	-6	0	2	-2
COc1ccccc1OCCn1c(C(C)O)nc2ccccc21 (stereo not drawn)	3	0.23	19	2	-12	4
S=C(c1ccc(-c2ccccc2Cl)o1)N1CCOCC1	6	0.02	6	11	37	5
CCC(Sc1nc(=O)cc(N)n1-c1ccccc1)C(=O)Nc1ccc(Cl)cn1 (stereo not drawn)	3	x	x	x	5	x
O=C(Nc1cccn(Cc2c(Cl)cccc2Cl)c1=O)c1c(Cl)cccc1Cl	x	-1.3	6	93*	x	-13
O=C(Nc1ccc2c(c1)OCCO2)NC1(C(F)(F)F)Oc2ccccc2O1	-2	x	5	34*	7	-2
Cc1cccc(C)c1N1C(=O)c2ccccc2C1=O	40*	0.99	9	7	18	6
CCOc1ccccc1NC(=O)C1CCCN(S(=O)(=O)c2ccc(OC)c(C)c2)C1 (stereo not drawn)	6	-0.63	0	31*	47	-14
COC(=O)C1=C(C)NC(=O)/C1=C\c1cc(C)n(-c2ccccc2C)c1C	4	0.97	10	32*	x	5

Source: PubChem BioAssay
